The subject of one series is HepG2. The series can be described thus: Cytotoxicity against human HepG2 cells at 80 uM after 24 hrs by MTT assay. The class given is cell-based. To be noted: hepg2, 24 h.
Series [1] deals with T1, Nuclear factor erythroid 2-related factor 2 (Homo sapiens) (UniProt Q16236).
T1 sequence (whole entry): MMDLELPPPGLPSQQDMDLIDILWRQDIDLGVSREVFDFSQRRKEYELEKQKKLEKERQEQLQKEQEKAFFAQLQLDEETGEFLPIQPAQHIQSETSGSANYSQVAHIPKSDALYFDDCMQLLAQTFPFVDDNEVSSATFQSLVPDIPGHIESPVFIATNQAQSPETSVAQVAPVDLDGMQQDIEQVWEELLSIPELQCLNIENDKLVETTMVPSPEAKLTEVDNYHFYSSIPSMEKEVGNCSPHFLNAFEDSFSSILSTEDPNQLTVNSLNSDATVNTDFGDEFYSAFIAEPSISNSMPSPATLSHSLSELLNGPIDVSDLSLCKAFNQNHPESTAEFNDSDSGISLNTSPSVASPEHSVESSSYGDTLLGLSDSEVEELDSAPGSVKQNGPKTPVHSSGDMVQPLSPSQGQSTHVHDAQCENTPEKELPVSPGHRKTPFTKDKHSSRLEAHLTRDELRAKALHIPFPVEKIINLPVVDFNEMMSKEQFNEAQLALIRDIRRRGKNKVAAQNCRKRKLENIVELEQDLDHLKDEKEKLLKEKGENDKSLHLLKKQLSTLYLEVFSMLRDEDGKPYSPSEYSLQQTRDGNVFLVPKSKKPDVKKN
Put plainly: Activation of Nrf2 in human HepG2-ARE-C8 cells assessed as induction of ARE-mediated luciferase activity at 0.1 uM after 24 hrs by luciferase reporter gene assay relative to control. The class given is cell-based. In short, it runs like this: (§1)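 HepG2-ARE-C8 cells stably carrying ARE-luciferase, grown in DMEM with 10% FBS at 37 °C and 5% CO2. Seeded at 5 × 10^4 cells/well, left overnight, then given compound diluted from a 10 mM DMSO stock for 24 h. Cells lysed and luciferase read as RLU. Inductivity = (RLUtest − RLUblank)/(RLUcontrol − RLUblank), with DMSO as control. Mean ± SEM of three experiments.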
In general terms: In a reporter assay the amount or activity of a reporter protein is the signal.

Series [2] concerns the target T1, Nuclear factor erythroid 2-related factor 2 (Homo sapiens). Put plainly: Activation of Nrf2 in human HepG2-ARE-C8 cells assessed as induction of ARE-mediated luciferase activity at 20 uM after 24 hrs by luciferase reporter gene assay relative to control. The class given is cell-based. A digest of the protocol:
as §1

For series [3] the target is unchanged. Put plainly: Activation of Nrf2 in human HepG2-ARE-C8 cells assessed as induction of ARE-mediated luciferase activity at 40 uM after 24 hrs by luciferase reporter gene assay relative to control. The class given is cell-based. In short, it runs like this:
as §1

Series [4] has as its system L02. The series can be described thus: Cytotoxicity against human LO2 cells up to 160 uM after 24 hrs by MTT assay. The class given is cell-based. To be noted: l02, 24 h. In short, it runs like this:
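LO2 cells plated for 12 h, then treated for 24 h with 0, 0.2, 2, 20, 40, 80 or 160 μM compound diluted in medium from a DMSO stock. MTT (5 mg/mL stock) added for 4 h, formazan dissolved in DMSO, A570 read. Viability computed from OD relative to DMSO control and blank. Mean ± SD of three experiments.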

Series [5] has as its target T1, Nuclear factor erythroid 2-related factor 2 (Homo sapiens). The series can be described thus: Activation of Nrf2 in human LO2 cells cotreated with Nrf2 siRNA assessed as increase in Nrf2 mRNA expression level at 20 uM by qRT-PCR analysis. The class given is cell-based. A digest of the protocol:
(§2)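 LO2 cells plated at 7 × 10^5 per 60 mm dish and transfected with 50 nM Nrf2 siRNA (scrambled siRNA as control). After 24 h, fresh medium was added and cells grown a further 48 h. Then 20 μM compound for 12 h. Nrf2, NQO1, GCLM and HO-1 mRNA measured by qRT-PCR, normalized to GAPDH, as fold over control.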

The target is the same in series [6]. Put plainly: Activation of Nrf2 in human LO2 cells cotreated with Nrf2 siRNA assessed as increase in HO-1 mRNA expression level at 20 uM by qRT-PCR analysis. The class given is cell-based. In short, it runs like this: as §2
Background: In qPCR the cycle at which signal appears reflects the starting amount.

Series [7] has the same target. Put plainly: Activation of Nrf2 in human LO2 cells assessed as increase in Nrf2 mRNA expression level by qRT-PCR analysis. The class given is cell-based. In short, it runs like this:
(§3)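 LO2 cells in DMEM with 10% FBS were exposed to 0, 2.5, 5, 10, 20 or 40 μM compound for 12 h. Transcripts measured by qRT-PCR: 40 cycles of 95 °C for 5 s and 60 °C for 30 s. Normalized to GAPDH and expressed as fold over the untreated control. Mean ± SD, n = 3.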

The target is the same in series [8]. The series can be described thus: Activation of Nrf2 in human LO2 cells assessed as increase in GCLC mRNA expression level by qRT-PCR analysis. The class given is cell-based. A digest of the protocol: as §3
The subject of series [9] is L02. Put plainly: Hepatoprotective activity against APAP-induced cell injury in human LO2 cells assessed as increase in cell viability at 20 uM pretreated for 24 hrs followed by APAP treatment measured after 24 hrs by MTT assay. The class given is functional. A digest of the protocol:
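LO2 cells plated for 12 h and pretreated for 24 h with 5, 10 or 20 μM compound. One arm was first transfected with 50 nM Nrf2 siRNA before receiving 20 μM compound. Medium then replaced with medium containing 8 mM APAP for 24 h. Viability by MTT at A570. Mean ± SD of three experiments.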
Background: Tetrazolium dyes change colour on reduction, which living cells bring about.

Series [10] in a line: Intrinsic aqueous solubility of the compound by potentiometric titration method. The class given is physicochemical. In short, it runs like this:
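Intrinsic aqueous solubility and logD at pH 7.4 determined by Avdeef-Bucher potentiometric titration on a pION Gemini Profiler.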

The test system of series [11] is Mus musculus. Put plainly: In vivo activation of Nrf2 in APAP-induced liver injury in C57BL/6 mouse assessed as increase in NQO1 mRNA expression level administered ip for 7 consecutive days followed by APAP challenge 1 hr post last compound dose and measured after 24 hrs by qRT-PCR analysis. The class given is functional, organism-based. A digest of the protocol: (§4)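 Female C57BL/6 mice (20–25 g, n = 10/group) received 10, 50 or 100 mg/kg/day ip in saline for 7 days. One hour after the last dose they received APAP 300 mg/kg in saline. Killed 24 h later. Serum ALT/AST by kit. Liver homogenates (pH 7.0 phosphate) used for GSH (A420, μmol/g protein), GST (A412, U/mg protein) and SOD. Liver also analyzed by western blot (β-actin normalized), qRT-PCR (GAPDH normalized) and H&E.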

Series [12] relates to Mus musculus. The series can be described thus: In vivo activation of Nrf2 in APAP-induced liver injury in C57BL/6 mouse assessed as increase in Nrf2 mRNA expression level administered ip for 7 consecutive days followed by APAP challenge 1 hr post last compound dose and measured after 24 hrs by qRT-PCR analysis. The class given is functional, organism-based. In short, it runs like this:
as §4

In series [13] the test system is Mus musculus. Put plainly: In vivo activation of Nrf2 in APAP-induced liver injury in C57BL/6 mouse assessed as increase in HO-1 mRNA expression level administered ip for 7 consecutive days followed by APAP challenge 1 hr post last compound dose and measured after 24 hrs by qRT-PCR analysis. The class given is functional, organism-based. In short, it runs like this:
as §4

Series [14] deals with Mus musculus. The series can be described thus: Hepatoprotective activity against APAP-induced liver injury in C57BL/6 mouse assessed as increase in GSH levels administered ip for 7 consecutive days followed by APAP challenge 1 hr post last compound dose and measured after 24 hrs. The class given is functional, organism-based. A digest of the protocol: as §4
The test system of series [15] is Mus musculus. Put plainly: Hepatoprotective activity against APAP-induced liver injury in C57BL/6 mouse assessed as increase in GST levels administered ip for 7 consecutive days followed by APAP challenge 1 hr post last compound dose and measured after 24 hrs. The class given is functional, organism-based. In short, it runs like this: as §4

The structures appear in SMILES notation. In brackets after ≈: the same amount, converted by molar mass. Activity calls are given as the source filed them. The rule behind the calls is not given here.

The values below come from ChEMBL document CHEMBL4265908, “Structure-activity and structure-property relationships of novel Nrf2 activators with a 1,2,4-oxadiazole core and their therapeutic effects on acetaminophen (APAP)-induced acute liver injury” (Eur J Med Chem, 2018).

As to `Cc1ccc(-c2noc(-c3ccc(F)c(F)c3)n2)cn1`, the Activity result in the series on HepG2 is “Non-Toxic”; in series [1], 3.46; in [2], 24.7; in [3], 48.7; with L02 [4], “<= 7%”; in series [7] it was “Dose-dependent effect”. In addition, the Activity result in [8] is “Dose-dependent effect”; in the series with L02 [9], 80%; with Mus musculus [11], “Dose-dependent effect”; with Mus musculus [12], “Dose-dependent effect”; with Mus musculus [13] it was “Dose-dependent effect”; in the series with Mus musculus [14], “Dose-dependent effect”. Also, the Activity result in the series on Mus musculus [15] was “Dose-dependent effect”. Besides, the outcome in series [5] and in series [6] was Active. The solubility in series [10] stood at 250 µM (≈ 68.3 µg/mL).

The term solubility denotes the dissolved amount per volume that the medium holds.
